These results are taken from ChEMBL document CHEMBL1149771, “Antimicrobial studies of 2,4-dichloro-5-fluorophenyl containing oxadiazoles” (2008).

≈ marks a conversion by molar mass, not a printed value.

Holding throughout (assay type): functional
In test [1] the test system is Pseudomonas aeruginosa. The experiment in a line: Antibacterial activity against Pseudomonas aeruginosa ATCC 27853 at 35 degC after 18 to 24 hrs. An outline of the steps: (§1)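 Bactericidal endpoint (MBC) taken from the broth-dilution MIC tubes. 0.1 ml from each tube was spread on agar plates and c.f.u. counted after 18–24 h. MBC was the lowest concentration completely killing the bacteria.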

In test [2] the test system is Candida albicans. The experiment in a line: Antifungal activity against Candida albicans at 37 degC after 3 to 4 days by agar dilution method. An outline of the steps:
(§2)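 Agar well diffusion for fungi, compounds in DMSO. Sabouraud agar was adjusted to pH 5.7 and lawned with a saline spore suspension (a loopful in 3 ml). Plates were dried 1 h at 37 °C, then wells were punched. Incubation was 3–4 days at 37 °C, with controls in triplicate. Inhibition zones were measured against controls, with griseofulvin as standard.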
A general note: In agar dilution the substance is mixed into plates at graded concentrations.

Test [3] deals with Klebsiella pneumoniae. The experiment in a line: Antibacterial activity against Klebsiella pneumoniae ATCC 25922 at 37 degC after 24 hrs by disc diffusion method. The method in brief: (§3)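 Disc diffusion on nutrient agar. Plates were spread with 1–2 × […] c.f.u./ml inoculum (0.5 McFarland). Sterile 6.25 mm filter-paper discs were soaked in a known concentration of compound and placed on the agar. Plates were inverted and incubated 24 h at 37 °C. Inhibition zones (mm) were read against solvent and growth controls, with ciprofloxacin as reference.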

The subject of test [4] is Trichophyton mentagrophytes. The experiment in a line: Antifungal activity against Trichophyton mentagrophytes at 37 degC after 3 to 4 days by agar dilution method. To be noted: in the assay text read “agar diffusion method” for “agar dilution method”. The method in brief: as §2
The test system of test [5] is Aspergillus fumigatus. As to the kind of experiment: Antifungal activity against Aspergillus fumigatus at 35 degC after 48 hrs by broth dilution method. The method in brief:
(§4)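 Fungal MIC by broth dilution. Two-fold serial dilutions of compound in nutrient broth were inoculated with about 1.6 × 10⁴–6 × 10⁴ c.f.u./ml. Incubation was 48 h at 35 °C. MIC was the lowest concentration arresting fungal growth.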
A general note: In broth dilution the organism is exposed to a series of concentrations in liquid medium.

Test [6] has as its system Trichophyton mentagrophytes. As to the kind of experiment: Antifungal activity against Trichophyton mentagrophytes at 35 degC after 48 hrs by broth dilution method. An outline of the steps:
as §4

For test [7], the system named is Talaromyces marneffei. As to the kind of experiment: Antifungal activity against Penicillium marneffei at 37 degC after 3 to 4 days by agar […] method. An outline of the steps: as §2
For test [8], the system named is Candida albicans. As to the kind of experiment: Antifungal activity against Candida albicans at 35 degC after 48 hrs by broth dilution method. An outline of the steps:
as §4

Test [9] relates to Pseudomonas aeruginosa. The experiment in a line: Antibacterial activity against Pseudomonas aeruginosa ATCC 27853 at 37 degC after 24 hrs by broth dilution method. To be noted: ATCC 27853, 24 h. An outline of the steps:
(§5)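 Broth dilution MIC. Nutrient broth held two-fold serial dilutions of compound and was inoculated with about 5 × 10⁵ c.f.u. of actively dividing bacteria. Cultures ran 24 h at 37 °C, with growth checked visually and spectrophotometrically. MIC was the lowest concentration arresting growth. Ciprofloxacin was the standard.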

In test [10] the test system is Aspergillus fumigatus. As to the kind of experiment: Antifungal activity against Aspergillus fumigatus at 35 degC after 48 hrs. An outline of the steps: (§6)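 Fungicidal endpoint (MFC). 0.1 ml from each broth-dilution tube was spread on agar plates and c.f.u. counted after 48 h at 35 °C. MFC was the lowest concentration killing 99.9% of the inoculum.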
Test [11] deals with Candida albicans. As to the kind of experiment: Antifungal activity against Candida albicans at 35 degC after 48 hrs. The method in brief:
as §6

For test [12], the system named is Escherichia coli. The experiment in a line: Antibacterial activity against Escherichia coli ATCC 25922 at 35 degC after 18 to 24 hrs. An outline of the steps:
as §1

Test [13] relates to Escherichia coli. As to the kind of experiment: Antibacterial activity against Escherichia coli ATCC 25922 at 37 degC after 24 hrs by broth dilution method. To be noted: ATCC 25922, 24 h. An outline of the steps:
as §5

In test [14] the test system is Pseudomonas aeruginosa. As to the kind of experiment: Antibacterial activity against Pseudomonas aeruginosa ATCC 27853 at 37 degC after 24 hrs by disc diffusion method. An outline of the steps: as §3
A general note: A growth-free zone around the sample is the usual read-out of agar diffusion tests.

Test [15] concerns Trichophyton mentagrophytes. The experiment in a line: Antifungal activity against Trichophyton mentagrophytes at 35 degC after 48 hrs. An outline of the steps:
as §6

Test [16] relates to Staphylococcus aureus. As to the kind of experiment: Antibacterial activity against Staphylococcus aureus ATCC 25923 at 35 degC after 18 to 24 hrs. The method in brief: as §1
For test [17], the system named is Klebsiella pneumoniae. The experiment in a line: Antibacterial activity against Klebsiella pneumoniae ATCC 25922 at 37 degC after 24 hrs by broth dilution method. To be noted: recultured, in the assay text read “Klebsiella pneumoniae (recultured)” for “Klebsiella pneumoniae ATCC 25922”. The method in brief: as §5
In test [18] the test system is Escherichia coli. As to the kind of experiment: Antibacterial activity against Escherichia coli ATCC 25922 at 37 degC after 24 hrs by disc diffusion method. The method in brief: as §3
Test [19] relates to Staphylococcus aureus. The experiment in a line: Antibacterial activity against Staphylococcus aureus ATCC 25923 at 37 degC after 24 hrs by broth dilution method. Conditions: ATCC 25923, 24 h. The method in brief: as §5
Test [20] has as its system Talaromyces marneffei. As to the kind of experiment: Antifungal activity against Penicillium marneffei at 35 degC after 48 hrs. The method in brief:
as §6

Test [21] relates to Aspergillus fumigatus. The experiment in a line: Antifungal activity against Aspergillus fumigatus at 37 degC after 3 to 4 days by agar […] method. An outline of the steps: as §2
For test [22], the system named is Talaromyces marneffei. As to the kind of experiment: Antifungal activity against Penicillium marneffei at 35 degC after 48 hrs by broth dilution method. The method in brief:
as §4

For test [23], the system named is Staphylococcus aureus. The experiment in a line: Antibacterial activity against Staphylococcus aureus ATCC 25923 at 37 degC after 24 hrs by disc diffusion method. The method in brief:
as §3

The test system of test [24] is Klebsiella pneumoniae. As to the kind of experiment: Antibacterial activity against Klebsiella pneumoniae ATCC 25922 at 35 degC after 18 to 24 hrs. To be noted: recultured, in the assay text read “Klebsiella pneumoniae (recultured)” for “Klebsiella pneumoniae ATCC 25922”. An outline of the steps:
as §1

The MBC is the smallest concentration meeting the test's criterion for killing. Read a high MBC as less potent killing. What is called MIC is the lowest concentration found to suppress growth. Higher therefore signals weaker potency. Usually MFC stands for the lowest tested concentration that kills the fungus rather than only halting it. Read a low MFC as greater fungicidal potency. In the case of `Fc1cc(-c2cc(-c3nnc(COc4ccc(Cl)cc4Cl)o3)c3ccccc3n2)c(Cl)cc1Cl`, the minimal bactericidal concentration (MBC) worked out at 12.5 µg/mL (≈ 23.4 µM) in the test with Pseudomonas aeruginosa [1], 12.5 µg/mL (≈ 23.4 µM) against Escherichia coli [12], 6.25 µg/mL (≈ 11.7 µM) against Staphylococcus aureus [16] and 12.5 µg/mL (≈ 23.4 µM) in the test on Klebsiella pneumoniae [24]. The “inhibition zone (IZ)” value is given as 29 mm in the test on Candida albicans [2]; 17 mm with Klebsiella pneumoniae [3]; 21 mm in test [4]; 19 mm in the test with Talaromyces marneffei [7]; 30 mm in the test with Pseudomonas aeruginosa [14]; 26 mm in the test on Escherichia coli [18]. For the same compound, the “inhibition zone (IZ)” value is 27 mm in the test with Aspergillus fumigatus [21] and 20 mm with Staphylococcus aureus [23]. Also, the MIC against Aspergillus fumigatus [5] was 6.25 µg/mL (≈ 11.7 µM); in test [6], 6.25 µg/mL (≈ 11.7 µM); with Candida albicans [8], 6.25 µg/mL (≈ 11.7 µM); against Pseudomonas aeruginosa [9], 6.25 µg/mL (≈ 11.7 µM); against Escherichia coli [13], 6.25 µg/mL (≈ 11.7 µM); against Klebsiella pneumoniae [17], 12.5 µg/mL (≈ 23.4 µM). For the same compound, the minimal inhibitory concentration (MIC) with Staphylococcus aureus [19] and against Talaromyces marneffei [22] was 6.25 µg/mL (≈ 11.7 µM) in each case. For the same compound, the MFC in the test on Aspergillus fumigatus [10] was 12.5 µg/mL (≈ 23.4 µM); against Candida albicans [11], 6.25 µg/mL (≈ 11.7 µM); in test [15] it was 25 µg/mL (≈ 46.7 µM); against Talaromyces marneffei [20], 6.25 µg/mL (≈ 11.7 µM).

Turning to `Fc1cc(-c2cc(-c3nnc(COc4ccccc4Cl)o3)c3ccccc3n2)c(Cl)cc1Cl`, the minimal bactericidal concentration (MBC) is 50 µg/mL (≈ 99.9 µM) in the test with Pseudomonas aeruginosa [1], 50 µg/mL (≈ 99.9 µM) with Escherichia coli [12], greater than 100 µg/mL against Staphylococcus aureus [16] and 100 µg/mL (≈ 200 µM) with Klebsiella pneumoniae [24]. Further, the “inhibition zone (IZ)” value in the test with Candida albicans [2] worked out at 20 mm; in the test with Talaromyces marneffei [7], 12 mm; in the test with Pseudomonas aeruginosa [14] it was 22 mm; with Escherichia coli [18] it was 20 mm. Moreover, the Activity (in the test with Klebsiella pneumoniae [3]; in [4]; in the test on Aspergillus fumigatus [21]; with Staphylococcus aureus [23]) was greater than 100 µg/mL in each case. For the same compound, the minimal inhibitory concentration (MIC) in the test with Aspergillus fumigatus [5] is greater than 100 µg/mL; in test [6], greater than 100 µg/mL; in the test with Candida albicans [8], 6.25 µg/mL (≈ 12.5 µM); in the test with Pseudomonas aeruginosa [9], 25 µg/mL (≈ 49.9 µM); in the test with Escherichia coli [13], 6.25 µg/mL (≈ 12.5 µM); with Klebsiella pneumoniae [17] it was 25 µg/mL (≈ 49.9 µM). The minimum inhibitory concentration (MIC) in the test on Staphylococcus aureus [19] is greater than 100 µg/mL; with Talaromyces marneffei [22], 12.5 µg/mL (≈ 25 µM). Moreover, the minimal fungicidal concentration (MFC) was greater than 100 µg/mL against Aspergillus fumigatus [10], 12.5 µg/mL (≈ 25 µM) with Candida albicans [11], greater than 100 µg/mL in [15] and 25 µg/mL (≈ 49.9 µM) against Talaromyces marneffei [20].

Regarding `O=C(O)c1cn(C2CC2)c2cc(N3CCNCC3)c(F)cc2c1=O` [CIPROFLOXACIN], the minimal bactericidal concentration (MBC) in the test with Pseudomonas aeruginosa [1], against Escherichia coli [12], in the test on Staphylococcus aureus [16] and with Klebsiella pneumoniae [24] was 12.5 µg/mL (≈ 37.7 µM) throughout. The “inhibition zone (IZ)” value in the test on Klebsiella pneumoniae [3] came out at 19 mm; in the test on Pseudomonas aeruginosa [14], 32 mm; with Escherichia coli [18] it was 27 mm; with Staphylococcus aureus [23], 22 mm. This compound also displayed a minimum inhibitory concentration (MIC) with Klebsiella pneumoniae [17] of 12.5 µg/mL (≈ 37.7 µM).

In the case of `COC1=CC(=O)C[C@@H](C)[C@]12Oc1c(Cl)c(OC)cc(OC)c1C2=O` [GRISEOFULVIN], the “inhibition zone (IZ)” value stood at 30 mm in the test with Candida albicans [2], 24 mm in [4], 20 mm in the test on Talaromyces marneffei [7] and 27 mm in the test on Aspergillus fumigatus [21]. In addition, the minimal inhibitory concentration (MIC) (with Aspergillus fumigatus [5]; in test [6]; against Candida albicans [8]; with Talaromyces marneffei [22]) was 6.25 µg/mL (≈ 17.7 µM) in each case. The MFC (in the test with Aspergillus fumigatus [10]; against Candida albicans [11]; in test [15]; against Talaromyces marneffei [20]) was 12.5 µg/mL (≈ 35.4 µM) in each case.
